# Reference: paper PMC10213863 (Cell Reports Medicine, 2023)
# Columns and labels:
# [1] = molecular target: T1, TLR8 (Homo sapiens, UniProt Q9NR97); experiment: Human whole blood assay, ssRNA-TNF; type: cell-based
# T1 sequence (Q9NR97 27-1041): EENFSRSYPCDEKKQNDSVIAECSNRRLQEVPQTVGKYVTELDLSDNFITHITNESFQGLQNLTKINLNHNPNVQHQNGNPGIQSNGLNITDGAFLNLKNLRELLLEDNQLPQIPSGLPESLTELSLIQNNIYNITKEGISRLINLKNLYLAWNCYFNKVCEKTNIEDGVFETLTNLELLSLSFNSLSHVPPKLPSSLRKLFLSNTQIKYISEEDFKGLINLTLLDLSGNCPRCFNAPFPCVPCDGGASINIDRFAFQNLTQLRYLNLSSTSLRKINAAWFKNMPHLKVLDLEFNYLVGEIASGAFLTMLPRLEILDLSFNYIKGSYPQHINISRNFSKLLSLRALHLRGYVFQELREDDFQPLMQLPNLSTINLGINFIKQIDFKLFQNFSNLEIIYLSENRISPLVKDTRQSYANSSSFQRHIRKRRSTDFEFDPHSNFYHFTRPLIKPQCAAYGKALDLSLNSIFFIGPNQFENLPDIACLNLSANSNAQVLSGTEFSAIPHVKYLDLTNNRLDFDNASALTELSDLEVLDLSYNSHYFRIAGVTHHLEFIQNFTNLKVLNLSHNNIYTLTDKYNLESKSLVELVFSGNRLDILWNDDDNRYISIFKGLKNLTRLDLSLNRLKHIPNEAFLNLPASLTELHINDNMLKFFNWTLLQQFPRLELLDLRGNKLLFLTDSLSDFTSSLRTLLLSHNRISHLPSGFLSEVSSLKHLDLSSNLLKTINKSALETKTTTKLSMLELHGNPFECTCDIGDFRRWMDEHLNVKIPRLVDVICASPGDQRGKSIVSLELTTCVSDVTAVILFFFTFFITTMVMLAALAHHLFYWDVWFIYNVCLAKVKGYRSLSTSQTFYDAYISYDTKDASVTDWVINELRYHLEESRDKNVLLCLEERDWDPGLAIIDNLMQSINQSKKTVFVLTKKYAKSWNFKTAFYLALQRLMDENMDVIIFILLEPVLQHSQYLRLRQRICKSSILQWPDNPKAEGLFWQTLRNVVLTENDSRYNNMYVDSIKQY
# Outline: (§1)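 Fresh human blood or 129/Sv mouse blood was taken into citrate and diluted 1:1 with RPMI1640. It was pre-incubated 30 min at 37°C, 5% CO2 with increasing concentrations of test compound or 0.25% v/v DMSO (final). Blood was then stimulated with TLR agonists at doses from earlier work, or with R848 (3 μM), and cytokines were quantified. Viability was checked by ATPlite luminescence.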
# [2] = tested on: tumor necrosis factor (TNF) receptor; experiment: Ramos Blue reporter B cell line, TNF stimulation; type: cell-based, human; settings: Ramos cells; up to 10 μM; n = 4, data not shown
# Outline: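 Ramos Blue B reporter cells were pre-treated 30 min at 37°C, 5% CO2 with increasing concentrations of test compound or 0.25% v/v DMSO. They were then stimulated with the respective agonist, and reporter activity was read.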
# [3] = molecular target: T2, TLR9 (Homo sapiens, UniProt Q9NR96); experiment: Human PBMC assay, ODN2216-induced IFN-α; type: cell-based
# T2 sequence (Q9NR96 26-1032): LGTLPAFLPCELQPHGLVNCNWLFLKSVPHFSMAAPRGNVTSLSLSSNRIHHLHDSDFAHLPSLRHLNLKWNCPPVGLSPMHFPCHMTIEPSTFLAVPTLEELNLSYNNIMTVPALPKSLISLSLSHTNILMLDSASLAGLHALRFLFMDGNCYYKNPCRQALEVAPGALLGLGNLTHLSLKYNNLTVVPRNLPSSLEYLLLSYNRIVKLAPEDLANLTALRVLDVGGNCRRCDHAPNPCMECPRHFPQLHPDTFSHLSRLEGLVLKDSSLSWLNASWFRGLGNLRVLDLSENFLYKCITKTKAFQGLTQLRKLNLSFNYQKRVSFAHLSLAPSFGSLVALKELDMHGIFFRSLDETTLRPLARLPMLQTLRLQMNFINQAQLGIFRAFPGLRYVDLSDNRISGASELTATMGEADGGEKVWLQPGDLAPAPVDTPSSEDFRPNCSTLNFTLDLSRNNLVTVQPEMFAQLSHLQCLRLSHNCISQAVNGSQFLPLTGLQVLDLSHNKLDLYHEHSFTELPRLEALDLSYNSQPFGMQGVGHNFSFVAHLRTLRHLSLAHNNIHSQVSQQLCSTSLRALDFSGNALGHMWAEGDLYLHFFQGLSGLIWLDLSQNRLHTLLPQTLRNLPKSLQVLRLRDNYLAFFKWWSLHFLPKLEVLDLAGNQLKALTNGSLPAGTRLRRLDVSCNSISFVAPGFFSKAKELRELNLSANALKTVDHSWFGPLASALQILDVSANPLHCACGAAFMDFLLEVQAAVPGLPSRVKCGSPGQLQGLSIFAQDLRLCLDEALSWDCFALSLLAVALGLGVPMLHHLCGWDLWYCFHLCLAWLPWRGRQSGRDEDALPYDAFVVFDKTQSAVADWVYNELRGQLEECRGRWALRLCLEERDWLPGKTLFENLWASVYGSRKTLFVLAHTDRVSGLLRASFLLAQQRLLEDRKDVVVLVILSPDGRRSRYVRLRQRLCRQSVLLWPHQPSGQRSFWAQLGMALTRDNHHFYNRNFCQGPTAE
# Outline: (§2)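 Human PBMCs were pre-incubated 30 min with test compound, then stimulated with the respective TLR or IL-1R agonist at doses from earlier work. Cytokines in supernatants were quantified by immunoassay. Viability across the dose range was checked by CellTiter-Glo.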
# [4] = tested on: SLE immune-complex-driven IFN-α response in PBMCs; experiment: IFN-α release from PBMCs stimulated with SLE patient sera immune complexes; type: cell-based, human; settings: PBMCs
# [5] = molecular target: TLR4 (Homo sapiens, UniProt O00206); experiment: Human PBMC cytokine secretion, TLR4 agonist; type: cell-based; settings: human PBMCs; up to 10 μM; n = 5 donors
# Sequence of TLR4 (O00206 24-839): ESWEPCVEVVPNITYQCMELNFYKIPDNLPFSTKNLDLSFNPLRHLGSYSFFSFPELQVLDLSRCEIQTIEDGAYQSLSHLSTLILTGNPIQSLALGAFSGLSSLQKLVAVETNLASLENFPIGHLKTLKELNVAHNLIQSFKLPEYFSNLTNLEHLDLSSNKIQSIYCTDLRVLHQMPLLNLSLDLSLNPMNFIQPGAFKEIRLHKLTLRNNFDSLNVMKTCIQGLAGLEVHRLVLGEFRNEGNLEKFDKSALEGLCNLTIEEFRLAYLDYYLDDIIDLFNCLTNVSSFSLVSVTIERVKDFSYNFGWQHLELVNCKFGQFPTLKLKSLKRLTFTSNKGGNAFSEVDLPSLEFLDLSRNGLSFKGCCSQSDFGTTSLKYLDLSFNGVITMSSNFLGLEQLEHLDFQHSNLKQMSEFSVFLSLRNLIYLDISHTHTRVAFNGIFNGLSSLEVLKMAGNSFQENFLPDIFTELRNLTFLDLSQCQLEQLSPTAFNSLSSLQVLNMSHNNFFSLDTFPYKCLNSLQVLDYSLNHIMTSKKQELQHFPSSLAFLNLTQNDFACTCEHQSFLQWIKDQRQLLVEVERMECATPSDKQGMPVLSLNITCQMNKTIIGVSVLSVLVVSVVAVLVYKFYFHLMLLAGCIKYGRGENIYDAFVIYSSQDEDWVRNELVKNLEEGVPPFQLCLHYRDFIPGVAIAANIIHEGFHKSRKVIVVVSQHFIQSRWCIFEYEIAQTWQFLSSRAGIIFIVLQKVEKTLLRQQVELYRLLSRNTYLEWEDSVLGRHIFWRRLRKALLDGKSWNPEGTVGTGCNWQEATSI
# Sequence of TLR4 (Q9Y6Y9 19-160 partner): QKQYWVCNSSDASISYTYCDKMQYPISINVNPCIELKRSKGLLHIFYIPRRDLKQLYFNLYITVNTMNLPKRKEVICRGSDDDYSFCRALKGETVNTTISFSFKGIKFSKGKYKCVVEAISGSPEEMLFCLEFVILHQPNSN
# Outline: as §2
# [6] = molecular target: murine TLR7 (Mus musculus, UniProt P58681); experiment: Murine whole blood assay, ssRNA-induced IFN-α and TNF; type: cell-based
# Sequence of murine TLR7 (P58681 27-1050): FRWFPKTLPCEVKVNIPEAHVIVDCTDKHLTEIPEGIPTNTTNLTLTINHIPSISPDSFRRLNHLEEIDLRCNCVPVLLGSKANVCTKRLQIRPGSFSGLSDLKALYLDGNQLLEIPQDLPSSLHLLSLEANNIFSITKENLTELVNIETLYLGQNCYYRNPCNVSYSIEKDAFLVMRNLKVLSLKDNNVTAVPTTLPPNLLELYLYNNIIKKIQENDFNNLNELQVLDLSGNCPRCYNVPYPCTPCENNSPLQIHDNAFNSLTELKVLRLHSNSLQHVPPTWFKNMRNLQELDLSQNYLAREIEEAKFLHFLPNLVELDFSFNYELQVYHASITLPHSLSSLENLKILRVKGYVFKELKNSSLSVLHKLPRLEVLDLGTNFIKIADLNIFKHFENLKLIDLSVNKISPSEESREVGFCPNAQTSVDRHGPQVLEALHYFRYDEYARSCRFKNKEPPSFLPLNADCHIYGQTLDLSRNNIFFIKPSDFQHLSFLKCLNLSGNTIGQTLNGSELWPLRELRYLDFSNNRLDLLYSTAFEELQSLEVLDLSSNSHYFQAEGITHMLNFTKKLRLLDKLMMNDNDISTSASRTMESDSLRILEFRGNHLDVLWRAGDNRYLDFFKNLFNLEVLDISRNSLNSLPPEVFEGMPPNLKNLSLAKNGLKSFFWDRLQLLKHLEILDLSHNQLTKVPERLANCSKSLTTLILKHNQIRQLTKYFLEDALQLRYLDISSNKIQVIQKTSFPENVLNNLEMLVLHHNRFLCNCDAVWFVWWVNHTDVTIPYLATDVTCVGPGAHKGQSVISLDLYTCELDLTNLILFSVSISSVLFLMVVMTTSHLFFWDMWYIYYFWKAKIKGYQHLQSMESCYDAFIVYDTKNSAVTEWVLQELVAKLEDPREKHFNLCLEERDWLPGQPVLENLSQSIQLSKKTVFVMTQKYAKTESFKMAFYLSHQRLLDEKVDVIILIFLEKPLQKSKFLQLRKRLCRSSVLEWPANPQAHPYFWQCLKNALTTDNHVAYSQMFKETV
# Outline: as §1
compound,measurement,setting,value
"Cc1cc(N2CCc3c(c(C)nn3CC34CCC(NC(=O)[C@@H]5COCCN5)(CC3)CC4)C2)c2cnn(C)c2n1 [MHV370, (S)-N-(4-((5-(1,6-dimethyl-1H-pyrazolo[3,4-b]pyridin-4-yl)-3-methyl-4,5,6,7-tetrahydro-1H-pyrazolo[4,3-c]pyridin-1-yl)methyl)bicyclo[2.2.2]octan-1-yl)morpholine-3-carboxamide]",IC50,[1],31 ± 4.4 nM
same,interference with TNF receptor-driven activity,[2],did not interfere
same,IC50,[3],1300 nM
same,"immune-complex-driven responses, sera expressing dsDNA antibodies",[4]; MHV370 0.3 μM,blocked to a much lesser extent
same,"immune-complex-driven responses, sera positive for RNP/Sm and/or SS-A, or RNP/Sm and/or SS-A plus dsDNA autoantibodies",[4]; MHV370 0.3 μM,completely blocked
same,"IFN-α suppression, MHV370 added to HCQ","[4]; MHV370 1–10 nM combined with variable concentrations of HCQ, SLE immune complexes",almost complete suppression
same,"interference with cytokine secretion, TLR4 agonist",[5],did not significantly interfere
same,IC50,"[6]; IC50, TLR7 (ssRNA-IFN-α), mouse blood, mean ± SEM (n)",58 ± 10 nM
same,potency on mouse whole blood relative to human whole blood (fold lower),[6]; mouse vs human whole blood,about 10 fold
